EP2 mod: EP2 receptor modulators, cAMP readout, primary screen, cell-based, HTRF cAMP, PGE2 stimulation; Prostaglandin E2 receptor EP2 subtype (Homo sapiens), P43116; induction, % at 25 µM; 260,000 tested, 0.83% active; EP2-expressing cells, cAMP HTRF FRET, PGE2 co-stimulation;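 active means compounds whose cAMP rise, as percent of the full-agonist control response, exceeds 60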;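 further: rat C6 glioma line stably carrying human EP2 under a CMV promoter; the protocol text gives 20 µM as final concentration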
T cell HTS: modulators of CD8 T cell-vesicle binding, primary screen, mouse 2C CD8+ T cells, flow cytometry; 2C CD8+ T cell-vesicle binding; hits give low values; response (vesicle binding), % at 7 µM; 330,000 tested, 0.068% active; AID 2052, 2009;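 active means response, share of CD8 T cells binding vesicles, and their 90th percentile fluorescence all below set limits, cut at about 80% in these data, passing the limit was not always enough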;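 further: values below 100% mean blocked vesicle binding to the CD8+ T cells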
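Incubation: binding step 1.5 h, 37 °C, antibody labelling 20 min, ice; system: murine 2C transgenic CD8+ T lymphocytes; technique: cytometric PE anti-B7-1 and Alexa647 anti-CD8 signals after 1% paraformaldehyde fixation; also added: QL9-charged Drosophila Ld/ICAM-1/B7-1 vesicles; control set: naked versus QL9-loaded vesicles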
MC4R barr agon: MC4R agonists recruiting beta-arrestin, primary screen, cell-based, luminescence, agonist arm of biased-ligand search. Melanocortin receptor 4 (Homo sapiens), P32245. U2OS MC4R beta-arrestin complementation; percent of melanotan II response, DMSO zero. activation, % at 8.9 µM. 360,000 tested, 0.98% active. AID 540308, 2011;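 active means activation above a per-plate cutoff, the mean activation of sample wells on that plate plus 3 SD, cut at about 8% in these data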
MC4R antag cAMP: MC4R antagonists of cAMP signaling, primary screen, cell-based, TR-FRET, antagonist arm of biased-ligand search; Melanocortin receptor 4 (Homo sapiens), P32245; MC4R-expressing cells, MTII-stimulated cAMP, LANCE TR-FRET; inhibition, % at 6.5 µM; 360,000 tested, 0.48% active; AID 540295, 2011;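 active means inhibition above its plate's cutoff, the mean of tested wells on that plate plus 3 SD, cut at about 29% in these data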
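Material: human MC4R-expressing U2OS cells. Probe or stimulus: Melanotan II challenge. Dosing: 6.5 µM single dose. Times: 30-min compound, 1-h challenge, 1-h detection, room temperature. Technique: TR-FRET with Eu-cAMP and labeled anti-cAMP, 671 nm. Replication: singlicate.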
Granule exo inh: LAMP-1 surface exposure blockers, TALL-104 cells – cell-based, flow cytometry, MLPCN library, primary screen; TALL-104 LAMP-1 surface exposure; cells stimulated with thapsigargin and PMA; inhibition, % at 10 µM; AID 651702, 2012; 360,000 tested, 0.66% active;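 active means inhibition above about 55%, limit read from the data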
EP2 antag: human EP2 receptor antagonists, primary screen, TR-FRET cAMP, C6 glioma cells; C6 glioma cells expressing human EP2; cells stimulated with saturating PGE2; inhibition, % at 25 µM; 260,000 tested, 0.52% active;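 active means percent inhibition above 40 after rounding to a whole number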;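 further: rat C6 glioma host cells with rolipram phosphodiesterase inhibitor present; the protocol text gives 20 µM as final concentration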
MC4R barr ag: MC4R beta-arrestin agonists, retest, confirmation, cell-based, luminescence, U2OS. shares compounds with MC4R barr agon. 2,400 tested, 31% active. AID 602192, 2012. activation, % at 8.9 µM. U2OS MC4R beta-arrestin recruitment; scaled DMSO 0%, Melanotan II 100%;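 active means mean activation across replicates above the hit cutoff set in the earlier primary screen, cut at about 8% in these data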
MOR DOR agonist: agonists of MOR-DOR heterodimerization, counter-screen for MC4R biased agonist project, cell-based, luminescence; shares compounds with MC4R barr agon; U2OS PathHunter beta-arrestin, beta-gal luminescence; percent of deltorphin B response, DMSO zero; activation, % at 9.2 µM; 2,400 tested, 5.8% active; AID 602194, 2012;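 active means mean activation across replicates exceeds the hit threshold derived in the earlier primary screen, cut at about 18% in these data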
Target sequence (P35372 whole entry, looked up): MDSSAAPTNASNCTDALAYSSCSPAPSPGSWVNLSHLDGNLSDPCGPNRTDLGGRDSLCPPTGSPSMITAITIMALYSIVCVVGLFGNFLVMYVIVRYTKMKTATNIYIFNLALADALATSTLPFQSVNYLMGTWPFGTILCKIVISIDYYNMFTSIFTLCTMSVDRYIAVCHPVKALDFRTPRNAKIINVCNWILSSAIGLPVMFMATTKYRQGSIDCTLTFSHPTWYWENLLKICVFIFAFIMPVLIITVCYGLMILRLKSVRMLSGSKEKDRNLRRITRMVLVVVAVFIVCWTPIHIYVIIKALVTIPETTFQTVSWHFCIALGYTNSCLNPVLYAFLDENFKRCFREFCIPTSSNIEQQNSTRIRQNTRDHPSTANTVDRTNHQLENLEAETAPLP
Target sequence (P41143 whole entry, looked up): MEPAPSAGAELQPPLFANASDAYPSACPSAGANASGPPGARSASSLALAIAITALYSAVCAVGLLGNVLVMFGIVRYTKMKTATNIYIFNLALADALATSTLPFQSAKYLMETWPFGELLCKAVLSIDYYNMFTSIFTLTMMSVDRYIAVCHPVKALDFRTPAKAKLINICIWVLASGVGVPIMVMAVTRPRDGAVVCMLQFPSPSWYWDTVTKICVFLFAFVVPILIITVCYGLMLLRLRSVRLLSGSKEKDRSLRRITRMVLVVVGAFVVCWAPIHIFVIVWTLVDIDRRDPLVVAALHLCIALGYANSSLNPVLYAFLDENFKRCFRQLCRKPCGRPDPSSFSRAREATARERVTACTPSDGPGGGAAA
Of the large screens only hits and unclear results are named; the others gave an inactive call (follow-up assays come after a bar, where shown). Only some compounds are listed: those with a hit (about 2.6% of all), similar ones and a draw of the others.

O=Nc1c(O)n(Cc2ccc(Cl)c(Cl)c2)c2ccccc12	MC4R barr agon 10.3 | MC4R barr ag inactive | MOR DOR agonist inactive
CCOC(=O)C1CCN(Cc2ccc(OCc3ccccc3)c(OC)c2)CC1	none (no result: EP2 mod, EP2 antag)
COc1ccc(C)cc1NC(=O)C12CCC(C)(C(=O)O1)C2(C)C (stereo not drawn)	none
Cc1ccc(C2=NN3C(C2)c2ccccc2OC32C(=O)Nc3ccccc32)cc1 (stereo not drawn)	MC4R barr agon 10.1 | MC4R barr ag 9.1 | MOR DOR agonist 20.0
COc1ccc(C2=NOC3(CC(=O)N(c4ccc(F)cc4)C3=O)C2)c(OC)c1 (stereo not drawn)	none
Cc1ccc(-c2ccc(C3C(C#N)=C(N)Oc4n[nH]c(C)c43)o2)cc1 (stereo not drawn)	none
CCCCC(=O)Nc1cccc(NC(=S)NC(=O)COc2ccccc2Cl)c1	MC4R barr agon 17.9 | MC4R barr ag 12.8 | MOR DOR agonist inactive
O=Nc1c(O)n(Cc2cccc(C(F)(F)F)c2)c2ccccc12	EP2 mod 63.9, MC4R barr agon 11.0 | MC4R barr ag inactive | MOR DOR agonist inactive
CSc1nnnn1-c1c(C)cccc1C	none
Cc1ccc(NC(=S)NC(=O)c2ccc(-c3ccc(Cl)cc3)o2)c(O)c1	MC4R barr agon 16.4 | MC4R barr ag 20.9 | MOR DOR agonist inactive
Cc1ccc2oc(-c3ccc(NC(=O)CC(C)C)cc3)nc2c1	MC4R barr agon 14.2 | MC4R barr ag inactive | MOR DOR agonist inactive
Cc1ccc(OCC(=O)NC(=S)Nc2cccc(NC(=O)c3ccc(Cl)cc3Cl)c2)cc1	MC4R barr agon 22.2 | MC4R barr ag inactive | MOR DOR agonist inactive
N#Cc1ccc(Oc2cnccn2)cc1	none (no result: EP2 mod, EP2 antag)
CCCCCCCC[n+]1cccc2c3ccccc3ccc21	none
CC1CCc2nc(NC(=O)CSc3nc4ccccc4o3)sc2C1 (stereo not drawn)	MC4R barr agon 13.9 | MC4R barr ag inactive | MOR DOR agonist inactive
CCN1C(=O)C=CC1=O	none (no result: T cell HTS, MC4R barr agon, MC4R antag cAMP, Granule exo inh)
CCOC(=O)Cn1nc2c(C)cc3cc(OC)ccc3n2c1=O	none (no result: T cell HTS, MC4R barr agon, MC4R antag cAMP, Granule exo inh)
COc1ccc(OCC(=O)N/N=C/C(C)=C/c2ccco2)c(Br)c1	MC4R barr agon 18.8 (no result: EP2 mod, EP2 antag) | MC4R barr ag inactive | MOR DOR agonist inactive
CCOc1ccc(N/C=C/C(=O)c2ccccc2)c([N+](=O)[O-])c1	MC4R barr agon 27.1 | MC4R barr ag inactive | MOR DOR agonist inactive
CC1CC(C)CN(C(=S)Nc2ccc(SC(F)F)cc2)C1 (stereo not drawn)	MC4R barr agon 24.0 | MC4R barr ag inactive | MOR DOR agonist inactive
O=C(/C=C/c1ccc(Cl)cc1)Nc1ccccc1N1CCOCC1	MC4R barr agon 9.7 | MC4R barr ag inactive | MOR DOR agonist inactive
CCn1c(CCNC(=O)c2ccc(Cl)c(Cl)c2)nnc1SCCOc1ccc(OC)cc1	MC4R barr agon 11 | MC4R barr ag inactive | MOR DOR agonist inactive
O=C(O)c1ccccc1C(=O)c1ccc(Oc2ccccc2)cc1	none
NS(=O)(=O)c1cccc(NC(=O)c2cc(-c3cccs3)nc3ccccc23)c1	none
COc1cc(/C=N/Nc2nc(=O)[nH]nc2C)cc(OC)c1O	none
O=C(Cc1cccc2ccccc12)NN=Cc1ccc2c(c1)CCC2	MC4R barr agon 13.3 (no result: EP2 mod, T cell HTS, EP2 antag) | MC4R barr ag inactive | MOR DOR agonist inactive
CC(=O)Cc1cc(=O)c2c(C)cc(O)c(C3OC(CO)C(O)C(O)C3O)c2o1 (stereo not drawn)	none
Cc1ccc(C)c(CN2CCC(CNC(=O)Nc3ccc(Br)cc3F)CC2)c1	none (no result: EP2 mod, EP2 antag)
O=C(COc1ccc2c(c1)OCO2)Nc1ccc2c(c1)oc1ccccc12	MC4R barr agon 22.2 | MC4R barr ag 21.0 | MOR DOR agonist inactive
C[C@]12CC[C@@H]3c4ccc(O)cc4CC[C@H]3[C@@H]1C[C@@H](O)[C@@H]2O	none
Cc1cc(SCC(=O)N2CCCC2=O)nc2c(C)cccc12	none (no result: EP2 mod, EP2 antag)
COc1cc2c(cc1OC)C(c1ccc(-c3ccc(Cl)cc3Cl)o1)=NCC2	MC4R barr agon 11.8 (no result: EP2 antag) | MC4R barr ag inactive | MOR DOR agonist inactive
CCc1c(C)[nH]c(C(=O)OCc2ccccc2)c1C	MC4R barr agon 10 (no result: T cell HTS) | MC4R barr ag inactive | MOR DOR agonist inactive
CS(=O)(=O)N1CCc2cc(C(=O)Nc3ccc(Br)cc3)ccc21	none (no result: EP2 mod, EP2 antag)
CCC(C(=O)NC1CCN(C)CC1)c1ccccc1 (stereo not drawn)	none (no result: EP2 mod, EP2 antag)
CCOC(=O)c1ccc(Cl)c(NC(=O)c2ccc(-c3ccccc3)cc2)c1	MC4R barr agon 13 (no result: EP2 antag) | MC4R barr ag inactive | MOR DOR agonist inactive
CC(C)(C)C(=O)CN1CCN(S(=O)(=O)c2ccc(F)cc2)CC1	none
Cc1ccsc1/C=N/NC(=O)c1nnn(-c2nonc2N)c1C	none (no result: EP2 mod, EP2 antag)
O=C(NC(=S)Nc1ccc(N2CCOCC2)cc1)c1ccc(Cl)cc1	MC4R barr agon 13.9 | MC4R barr ag inactive | MOR DOR agonist inactive
NC(c1ccccc1)c1csc(NC(=O)Nc2cccc(Cl)c2)n1 (stereo not drawn)	MC4R barr agon 11.7 (no result: EP2 mod, T cell HTS, EP2 antag) | MC4R barr ag 13.1 | MOR DOR agonist inactive
O=C1OCCC1Sc1nc2ccccc2c(=O)n1-c1ccc(F)cc1 (stereo not drawn)	none
CCOC(=O)c1sc2nc(NC(=O)C(C)(C)C)sc2c1C	MC4R barr agon 10.0 (no result: EP2 antag) | MC4R barr ag inactive | MOR DOR agonist inactive
COc1ccc(-c2ccc(-c3noc(-c4ccccc4OC)n3)c(OC)n2)cc1	MC4R barr agon 10.4 | MC4R barr ag inactive | MOR DOR agonist inactive
CCOc1ccccc1C1NC(=O)NC(C)=C1C(=O)OC1CCCCC1 (stereo not drawn)	none
COc1ccc(-c2csc(NC(=O)COC(=O)c3ccco3)n2)cc1	MC4R barr agon 11.5 | MC4R barr ag inactive | MOR DOR agonist inactive
COC(=O)c1c(C)[nH]c(C(=O)CSc2ccc(Cl)cc2)c1C	MC4R barr agon 29 | MC4R barr ag 11 | MOR DOR agonist inactive
